Source: paper PMC5912898 (Nature chemical biology, 2017)
Read-outs that look alike come from different tables or passages of the source. Each block holds one molecule with its values, some of them ahead of it.

Assays:
[1] = target: CDK1/CycB (Homo sapiens, UniProt P06493); assay: Z'LYTE in vitro kinase assay; assay type: biochemical
Outline: (§1)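 Inhibition of the recombinant cyclin-bound CDK complex was measured in a Z'LYTE kinase assay run by a contract service at the Km concentration of ATP.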

[2] = target: CDK2/CycA (Homo sapiens, UniProt P24941); assay: Z'LYTE in vitro kinase assay; assay type: biochemical
Outline: as §1

[3] = target: CDK7/CycH/MNAT1 (Homo sapiens, UniProt P50613); assay: Adapta Eu in vitro kinase assay; assay type: biochemical
[4] = target: CDK9/CycT1 (Homo sapiens, UniProt P50750); assay: Adapta Eu in vitro kinase assay; assay type: biochemical
[5] = test system: PCTAIRE1,PCTAIRE3; assay: Kinativ live cell chemical proteomics; assay type: cell-based, human; details: live cell treatment, 0.25μM
[6] = test system: PCTAIRE2,PCTAIRE3; assay: Kinativ live cell chemical proteomics; assay type: cell-based, human; details: live cell treatment, 0.25μM
[7] = test system: MOLT4 cells; assay: Proliferation assay; assay type: cell-based, human; details: for IC50: read-out: proliferation IC50
[8] = test system: CRBN−/− MOLT4 cells; assay: Proliferation assay; assay type: cell-based; details: Homo sapiens, MOLT-4, 72 h, read-out: proliferation IC50
Outline: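 CRBN−/− MOLT4 cells were exposed to a range of test compound concentrations for 72 h. Viability was measured with CellTiter-Glo, and IC50 was derived by non-linear regression curve fitting.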

[9] = test system: panel of eleven different leukemia cancer cell lines; assay: Proliferation in leukemia cell line panel; assay type: cell-based
[10] = target: T1, CDK9 (Homo sapiens, UniProt P50750); assay: CDK9 degradation by immunoblot; assay type: cell-based
[11] = target: T1, CDK9; assay: Multiplexed quantitative mass spectrometry-based proteomics; assay type: cell-based; details: MOLT4 cells, 250nM, 2 hours, 4512 proteins quantified
Outline: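 MOLT4 cells (RPMI-1640, 10% FBS, 1% Pen/Strep, 37°C, 5% CO₂) exposed to 250nM test compound for 2 hours. Proteins labelled with 10plex TMT isobaric tags and run on an Orbitrap Fusion using SPS-MS3. Threshold of 2 peptides per protein. Log fold-change vs p-value plotted. n=3 biological replicates.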

[12] = test system: CDK1 mRNA; assay: qPCR of mRNA levels; assay type: cell-based, human; details: MOLT4 cells, 250nM, 8 hours
[13] = test system: CDK7 mRNA; assay: qPCR of mRNA levels; assay type: cell-based, human; details: MOLT4 cells, 250nM, 8 hours
[14] = test system: MOLT4 cells; assay: Apoptosis by immunoblot; assay type: cell-based, human; details: wildtype MOLT4 cells, 250 nM
Outline: (§2)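 Wildtype MOLT4 cells were treated with 250 nM test compound for the indicated times. They were lysed for 30 min on ice in RIPA buffer (pH 7.4) with protease and phosphatase inhibitors and nuclease. Lysates were clarified at 21,000g for 30 min at 4°C and protein measured by BCA. Blots were detected with infrared-labelled secondary antibodies.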

[15] = target: T1, CDK9; assay: Bio-AT7519 pulldown target engagement; assay type: cell-based; details: 6 hours, 1μM, 500nM or 250nM
Outline: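 Live wildtype or CRBN−/− MOLT4 cells were exposed to DMSO or test compound for 6 h, then PBS-washed and lysed (50 mM Tris-HCl pH 8.0, 150 mM NaCl, 1% NP-40, 5 mM EDTA, 1 mM DTT, protease/phosphatase inhibitors). Clarified lysate (input sampled) was rotated overnight at 4°C with 1μM biotinylated AT7519, then captured on streptavidin resin for 3 h at 4°C. Beads were washed ×5, boiled, and immunoblotted.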

[16] = target: T2, CDK10 (Homo sapiens, UniProt Q15131); assay: CDK10 degradation by immunoblot; assay type: cell-based; details: MOLT4 cells
Outline: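 MOLT4 cells treated with test compound were lysed in RIPA buffer (pH 7.4) with protease and phosphatase inhibitors and nuclease for 30 min on ice. Lysates were clarified at 21,000g for 30 min at 4°C and quantified by BCA. CDK10 was immunoblotted and detected with infrared-labelled secondary antibodies.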

[17] = test system: RNA Pol II CTD Serine 2 phosphorylation; assay: RNA Pol II CTD phosphorylation by immunoblot; assay type: cell-based, human; details: MOLT4 cells
Outline: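 MOLT4 cells lysed on ice for 30 min in RIPA buffer (pH 7.4) with protease and phosphatase inhibitors and 2.5 U/mL nuclease. Lysate spun at 21,000g, 30 min, 4°C, and protein measured by BCA. Blots probed with anti-phospho-CTD Ser2 alongside total Pol II and tubulin. Infrared-labelled secondaries; blots imaged on Odyssey.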

[18] = test system: MCL-1; assay: MCL-1 protein level by immunoblot; assay type: cell-based, human; details: wildtype MOLT4 cells, 250 nM time course
Outline: as §2

[19] = test system: panel of 468 kinases; assay: Kinomescan kinome selectivity profiling; assay type: binding; details: Kinomescan at 1μM
[20] = target: T1, CDK9; assay: Kinomescan profiling; assay type: binding; details: 1μM
[21] = target: DYRK1B (Homo sapiens, UniProt Q9Y463); assay: Kinomescan profiling; assay type: binding; details: 1μM
[22] = target: T1, CDK9; assay: Kinativ live cell chemical proteomics; assay type: cell-based; details: CRBN−/− MOLT4 cells, live cell treatment, 0.25μM
Outline: (§3)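 Test compound was applied to intact MOLT4 cells (CRBN−/− or wildtype). Cells were then sonicated in 50 mM HEPES pH 7.5, 150 mM NaCl, 0.1% Triton X-100 with phosphatase inhibitors, and cleared. Lysate was labelled with desthiobiotin-ATP acylphosphate probe (20 μM final) for 10 min. Samples were reduced and alkylated for LC-MS/MS, and % inhibition was calculated from integrated peak areas against DMSO controls.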

[23] = target: CDK6 (Homo sapiens, UniProt Q00534); assay: Kinativ live cell chemical proteomics; assay type: cell-based; details: live cell treatment, 0.25μM
[24] = target: PCTAIRE2 (Homo sapiens, UniProt Q00537); assay: Kinativ live cell chemical proteomics; assay type: cell-based; details: live cell treatment, 0.25μM
[25] = target: GSK3A (Homo sapiens, UniProt P49840); assay: Kinativ live cell chemical proteomics; assay type: cell-based; details: live cell treatment, 0.25μM
Outline: as §3

[26] = test system: MOLT4 cells; assay: Annexin V flow cytometry of apoptotic cells; assay type: cell-based, human; details: 250 nM, without washout
Outline: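 MOLT4 cells were exposed to 250 nM test compound for 6 h, then either washed three times with media or left in compound, and collected 24 h later. Cells were PBS-washed, stained with FITC annexin V in HEPES/NaCl/CaCl₂ binding buffer (pH 7.4) at room temperature, and propidium iodide was added just before flow cytometry. Results are means ± s.d. of 3 biological replicates.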

[27] = target: CDK2 (Homo sapiens, UniProt P24941); assay: Bio-AT7519 pulldown target engagement; assay type: cell-based; details: wildtype and CRBN−/− MOLT4 cells, 6 hours, 1μM, 500nM or 250nM
[28] = target: CDK7 (Homo sapiens, UniProt P50613); assay: Bio-AT7519 pulldown target engagement; assay type: cell-based; details: wildtype and CRBN−/− MOLT4 cells, 6 hours, 1μM, 500nM or 250nM
[29] = target: T1, CDK9; assay: Kinativ lysate chemical proteomics; assay type: binding; details: MOLT4 cell lysate, 1uM
Outline: (§4)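 MOLT4 lysate (sonicated in HEPES pH 7.5/NaCl/Triton buffer, then gel-filtered) was incubated 15 min in duplicate with test compound added from a 100X DMSO stock, or with DMSO alone. Desthiobiotin-ATP acylphosphate probe (20 μM final) was then added for 10 min. Peptides were analysed by LC-MS/MS, and % inhibition was calculated as 1 − treated/control signal.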

[30] = target: T2, CDK10; assay: Kinativ lysate chemical proteomics; assay type: binding; details: MOLT4 cell lysate, 1uM
Outline: as §4

[31] = 6-hour treatment then compound washout
[32] = wildtype and CRBN−/− MOLT4 cells

T1 sequence (P50750 whole entry): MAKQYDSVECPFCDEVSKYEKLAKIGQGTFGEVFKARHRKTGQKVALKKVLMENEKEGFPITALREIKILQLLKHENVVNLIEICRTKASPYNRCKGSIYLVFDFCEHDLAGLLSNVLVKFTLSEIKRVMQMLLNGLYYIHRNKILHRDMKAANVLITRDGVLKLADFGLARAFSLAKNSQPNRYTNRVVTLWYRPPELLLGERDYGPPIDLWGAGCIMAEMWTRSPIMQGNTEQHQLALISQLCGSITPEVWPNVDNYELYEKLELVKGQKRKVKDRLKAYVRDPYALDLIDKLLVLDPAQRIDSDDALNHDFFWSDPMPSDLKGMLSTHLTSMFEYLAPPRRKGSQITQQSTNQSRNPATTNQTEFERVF
CDK6, sequence (Q00534 whole entry): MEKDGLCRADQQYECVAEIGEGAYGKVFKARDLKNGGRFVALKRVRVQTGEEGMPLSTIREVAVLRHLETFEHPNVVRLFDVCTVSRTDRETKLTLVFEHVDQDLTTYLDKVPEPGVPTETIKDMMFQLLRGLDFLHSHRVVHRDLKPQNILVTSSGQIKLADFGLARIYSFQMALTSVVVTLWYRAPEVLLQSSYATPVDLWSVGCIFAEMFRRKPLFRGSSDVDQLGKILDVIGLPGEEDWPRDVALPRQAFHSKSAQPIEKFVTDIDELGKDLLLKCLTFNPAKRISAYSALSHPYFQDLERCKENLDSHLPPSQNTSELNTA
GSK3A, sequence (P49840 whole entry): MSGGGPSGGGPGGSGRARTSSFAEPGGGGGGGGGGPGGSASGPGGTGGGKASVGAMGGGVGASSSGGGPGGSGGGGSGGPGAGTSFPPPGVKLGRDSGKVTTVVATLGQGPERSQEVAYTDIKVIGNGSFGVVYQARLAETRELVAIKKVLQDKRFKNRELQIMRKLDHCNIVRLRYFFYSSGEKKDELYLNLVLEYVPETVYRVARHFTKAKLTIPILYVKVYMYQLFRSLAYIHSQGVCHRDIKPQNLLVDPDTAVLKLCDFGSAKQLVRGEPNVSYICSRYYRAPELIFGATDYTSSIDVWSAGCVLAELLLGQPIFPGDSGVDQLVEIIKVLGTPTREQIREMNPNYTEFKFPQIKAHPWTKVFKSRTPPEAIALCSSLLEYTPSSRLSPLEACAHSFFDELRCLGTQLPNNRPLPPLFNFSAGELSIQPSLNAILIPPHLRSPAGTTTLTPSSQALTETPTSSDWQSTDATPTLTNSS
CDK9/CycT1, sequence (P50750 whole entry): as the sequence (P50750 whole entry) above
CDK9/CycT1, sequence (O60563 whole entry partner): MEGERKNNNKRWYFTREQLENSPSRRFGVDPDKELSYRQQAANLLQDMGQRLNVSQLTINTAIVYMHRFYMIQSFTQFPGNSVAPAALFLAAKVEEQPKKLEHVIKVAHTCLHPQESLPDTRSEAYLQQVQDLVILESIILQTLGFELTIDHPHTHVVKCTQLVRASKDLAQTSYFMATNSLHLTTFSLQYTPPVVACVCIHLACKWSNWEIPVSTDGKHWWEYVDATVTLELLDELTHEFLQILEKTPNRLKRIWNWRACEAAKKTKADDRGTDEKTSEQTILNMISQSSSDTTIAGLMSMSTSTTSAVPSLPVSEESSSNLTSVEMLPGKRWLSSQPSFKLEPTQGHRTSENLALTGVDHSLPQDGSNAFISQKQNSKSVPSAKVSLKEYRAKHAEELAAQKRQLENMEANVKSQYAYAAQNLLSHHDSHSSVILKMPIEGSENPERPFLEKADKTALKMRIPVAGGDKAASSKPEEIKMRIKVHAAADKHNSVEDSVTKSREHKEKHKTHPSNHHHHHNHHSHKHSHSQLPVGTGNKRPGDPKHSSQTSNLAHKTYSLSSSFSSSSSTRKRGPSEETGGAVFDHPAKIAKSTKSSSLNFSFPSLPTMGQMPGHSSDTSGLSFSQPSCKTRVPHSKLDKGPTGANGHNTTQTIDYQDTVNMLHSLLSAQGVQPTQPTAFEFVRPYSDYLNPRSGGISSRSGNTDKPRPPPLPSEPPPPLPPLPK
PCTAIRE2, sequence (Q00537 whole entry): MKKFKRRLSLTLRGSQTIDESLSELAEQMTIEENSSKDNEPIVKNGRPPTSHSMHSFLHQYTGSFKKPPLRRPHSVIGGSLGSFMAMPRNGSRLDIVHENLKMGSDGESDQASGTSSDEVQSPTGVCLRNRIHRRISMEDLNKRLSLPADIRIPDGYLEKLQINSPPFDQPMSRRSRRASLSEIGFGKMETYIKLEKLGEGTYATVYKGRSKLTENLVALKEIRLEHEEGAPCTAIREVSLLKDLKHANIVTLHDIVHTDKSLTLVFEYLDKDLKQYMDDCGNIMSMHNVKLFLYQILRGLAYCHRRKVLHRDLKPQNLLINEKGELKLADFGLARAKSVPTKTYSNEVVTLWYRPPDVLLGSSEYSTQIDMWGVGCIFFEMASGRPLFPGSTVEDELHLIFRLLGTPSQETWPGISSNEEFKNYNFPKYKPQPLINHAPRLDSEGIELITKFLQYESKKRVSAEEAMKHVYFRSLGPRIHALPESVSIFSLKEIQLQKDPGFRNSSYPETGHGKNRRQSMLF
CDK7/CycH/MNAT1, sequence (P50613 whole entry): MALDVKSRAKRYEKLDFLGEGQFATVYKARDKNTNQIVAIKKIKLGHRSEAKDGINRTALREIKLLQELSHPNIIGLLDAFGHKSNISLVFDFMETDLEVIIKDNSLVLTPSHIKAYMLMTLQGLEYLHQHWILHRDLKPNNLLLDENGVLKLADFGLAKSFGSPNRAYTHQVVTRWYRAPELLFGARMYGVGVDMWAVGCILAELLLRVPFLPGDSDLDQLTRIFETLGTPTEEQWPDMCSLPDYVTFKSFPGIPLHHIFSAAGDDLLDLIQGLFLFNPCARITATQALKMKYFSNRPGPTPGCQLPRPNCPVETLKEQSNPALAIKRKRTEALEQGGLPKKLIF
CDK7/CycH/MNAT1, sequence (P51946 whole entry partner): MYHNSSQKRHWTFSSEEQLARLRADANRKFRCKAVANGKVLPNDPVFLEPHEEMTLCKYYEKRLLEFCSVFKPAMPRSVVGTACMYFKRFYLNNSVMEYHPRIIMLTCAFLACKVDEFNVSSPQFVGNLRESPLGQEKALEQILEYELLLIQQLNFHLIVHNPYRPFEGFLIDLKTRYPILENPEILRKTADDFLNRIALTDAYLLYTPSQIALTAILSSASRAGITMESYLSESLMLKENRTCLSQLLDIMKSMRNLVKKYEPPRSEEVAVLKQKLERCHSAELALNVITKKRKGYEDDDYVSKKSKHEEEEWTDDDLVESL
CDK7/CycH/MNAT1, sequence (P51948 whole entry partner): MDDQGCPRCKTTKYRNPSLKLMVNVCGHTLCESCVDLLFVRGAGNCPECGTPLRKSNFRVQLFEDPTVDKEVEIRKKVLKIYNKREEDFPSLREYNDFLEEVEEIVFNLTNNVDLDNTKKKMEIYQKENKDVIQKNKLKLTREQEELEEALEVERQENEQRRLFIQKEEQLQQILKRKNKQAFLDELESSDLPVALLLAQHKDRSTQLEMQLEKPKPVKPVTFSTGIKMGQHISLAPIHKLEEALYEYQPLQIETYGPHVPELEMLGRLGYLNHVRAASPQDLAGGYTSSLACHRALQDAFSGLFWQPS
T2 sequence (Q15131 whole entry): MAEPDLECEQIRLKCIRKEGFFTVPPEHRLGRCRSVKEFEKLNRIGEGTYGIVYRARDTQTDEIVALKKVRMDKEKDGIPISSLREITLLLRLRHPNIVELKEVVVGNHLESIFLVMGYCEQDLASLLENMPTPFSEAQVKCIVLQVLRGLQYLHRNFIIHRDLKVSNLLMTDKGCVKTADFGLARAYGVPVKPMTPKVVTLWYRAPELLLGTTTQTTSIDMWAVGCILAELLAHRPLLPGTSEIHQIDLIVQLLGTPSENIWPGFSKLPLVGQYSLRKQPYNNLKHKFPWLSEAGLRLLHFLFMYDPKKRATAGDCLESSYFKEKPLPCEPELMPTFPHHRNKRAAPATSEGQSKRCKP
DYRK1B, sequence (Q9Y463 whole entry): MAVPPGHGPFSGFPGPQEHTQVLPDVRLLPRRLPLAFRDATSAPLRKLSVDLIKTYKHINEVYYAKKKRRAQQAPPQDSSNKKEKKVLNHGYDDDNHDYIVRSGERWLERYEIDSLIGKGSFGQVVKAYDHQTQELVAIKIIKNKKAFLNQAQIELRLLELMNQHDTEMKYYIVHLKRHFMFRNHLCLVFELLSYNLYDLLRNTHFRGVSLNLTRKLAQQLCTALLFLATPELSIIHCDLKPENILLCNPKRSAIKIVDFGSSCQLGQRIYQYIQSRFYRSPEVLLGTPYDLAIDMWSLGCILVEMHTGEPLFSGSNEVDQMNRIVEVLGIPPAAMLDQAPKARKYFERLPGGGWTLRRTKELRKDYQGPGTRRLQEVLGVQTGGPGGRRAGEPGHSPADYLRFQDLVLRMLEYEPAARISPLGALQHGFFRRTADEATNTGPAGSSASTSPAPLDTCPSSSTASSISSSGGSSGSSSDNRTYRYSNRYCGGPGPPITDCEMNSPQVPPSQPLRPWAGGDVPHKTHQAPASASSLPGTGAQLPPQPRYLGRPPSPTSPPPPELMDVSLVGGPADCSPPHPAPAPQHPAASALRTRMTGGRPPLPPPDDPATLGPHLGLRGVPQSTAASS
CDK7, sequence (P50613 whole entry): as the sequence (P50613 whole entry) above

IC50 [1]: 171 nM | IC50 [2]: 62 nM | IC50 [3]: 398 nM | IC50 [4]: 4 nM | IC50 ([7]; Homo sapiens, MOLT-4, 72 h): 50 nM | IC50 [8]: 3.63 µM | time for CDK9 levels to return to baseline after washout [10, 31]: 36 h | time of partial rebound of CDK9 levels after washout [10, 31]: ≤ 12 h | time to complete CDK9 degradation ([10]; MOLT4 cells, 250 nM): 2 h | persistence of CDK9 degradation ([10]; MOLT4 cells, 250nM time course): at least 24 hours | concentration inducing complete CDK9 degradation ([10]; MOLT4 cells, 6-hour treatment): 250 nM | concentration at which CDK9 degradation decreases (hook effect) ([10]; MOLT4 cells, 6 hours): ≥ 5 µM | CDK9 engagement (bio-AT7519 competition) ([15]; CRBN−/− MOLT4 cells only): little to no engagement | CDK10 degradation [16]: partial degradation
SMILES: CC(C)(C)c1cnc(CSc2cnc(NC(=O)C3CCN(CC(=O)NCCOCCOCCOCCNc4cccc5c4C(=O)N(C4CCC(=O)NC4=O)C5=O)CC3)s2)o1 (stereo not drawn) [THAL-SNS-032]
percent inhibited PCTAIRE1,PCTAIRE3 (Lys2) labeling ([5]; CRBN−/− MOLT4 cells): 11.4% | percent inhibited PCTAIRE1,PCTAIRE3 (Lys2) labeling ([5]; Wildtype MOLT4 cells): 16.3% | percent inhibited PCTAIRE2,PCTAIRE3 (Lys1) labeling ([6]; CRBN−/− MOLT4 cells): 16% | percent inhibited PCTAIRE2,PCTAIRE3 (Lys1) labeling ([6]; Wildtype MOLT4 cells): 22.1% | viability after washout ([7]; 250nM, 6 hours treatment then washout, 72 hours of growth): more profound decrease in viability after washout compared to NVP-2 or SNS-032 | inhibition of proliferation compared to SNS-032 [9]: more potent inhibition of proliferation as compared to SNS-032 | CDK9 abundance in proteome-wide analysis [11]: most depleted protein out of 4512 proteins | CDK1 mRNA level relative to DMSO-treated [12]: around 20% | CDK7 mRNA level relative to DMSO-treated [13]: around 20% | time to induction of apoptosis (PARP and Caspase-3 cleavage) [14]: ≤ 4 h | phosphorylation of RNA Pol II CTD Serine 2 [17]: inhibited phosphorylation of Serine 2 in a concentration and time-dependent manner | MCL-1 protein level [18]: loss of MCL-1

SMILES: CC(C)(C)c1cnc(CSc2cnc(NC(=O)C3CCNCC3)s2)o1 [SNS-032, N-[5-[[[5-(1,1-Dimethylethyl)-2-oxazolyl]methyl]thio]-2-thiazolyl]-4-piperidinecarboxamide]
percent inhibited PCTAIRE2,PCTAIRE3 (Lys1) labeling ([6]; CRBN−/− MOLT4 cells): 75.4% | IC50 ([7]; Homo sapiens, MOLT-4, 72 h): 173 nM | time to induction of apoptosis (PARP and Caspase-3 cleavage) [14]: ≤ 4 h | CDK9 engagement (bio-AT7519 competition) [15, 32]: showed engagement | phosphorylation of RNA Pol II CTD Serine 2 [17]: inhibited in a concentration dependent manner

SMILES: COC[C@@H](C)NC1CCC(Nc2cc(-c3cccc(NCC4(C#N)CCOCC4)n3)c(Cl)cn2)CC1 (stereo partly drawn) [NVP-2]
IC50 ([3]; read-out: CDK7 IC50, Km ATP): > 10000 nM | IC50 ([4]; read-out: IC50 CDK9/CycT kinase activity, Km ATP): < 0.514 nM | S(1) score [19]: 0.005 | Kinomescan inhibition of CDK9 [20]: greater than 99% | Kinomescan inhibition of DYRK1B [21]: greater than 99% | percent inhibited CDK9 (Lys2) labeling [22]: ~63% | percent inhibited CDK6 (Lys2) labeling ([23]; CRBN−/− MOLT4 cells): −8.6% | percent inhibited CDK6 (Lys2) labeling ([23]; Wildtype MOLT4 cells): −10% | percent inhibited PCTAIRE1,PCTAIRE3 (Lys2) labeling ([5]; CRBN−/− MOLT4 cells): −5.2% | percent inhibited PCTAIRE1,PCTAIRE3 (Lys2) labeling ([5]; Wildtype MOLT4 cells): −30.5% | percent inhibited PCTAIRE2 (Lys2) labeling ([24]; CRBN−/− MOLT4 cells): 10.3% | percent inhibited PCTAIRE2 (Lys2) labeling ([24]; Wildtype MOLT4 cells): 8.1% | percent inhibited PCTAIRE2,PCTAIRE3 (Lys1) labeling ([6]; CRBN−/− MOLT4 cells): −15% | percent inhibited PCTAIRE2,PCTAIRE3 (Lys1) labeling ([6]; Wildtype MOLT4 cells): −4.7% | percent inhibited GSK3A (Lys2) labeling ([25]; CRBN−/− MOLT4 cells): 10% | percent inhibited GSK3A (Lys2) labeling ([25]; Wildtype MOLT4 cells): 5.8% | IC50 ([7]; wild-type MOLT4, 72 hours, CellTiter Glo): 9 nM | time to induction of apoptosis (PARP and Caspase-3 cleavage) [14]: ≤ 4 h | Annexin V positive cells [26]: ~100% | CDK9 engagement (bio-AT7519 competition) [15, 32]: engages CDK9 in wildtype and CRBN−/− MOLT4 cells at all concentrations tested | CDK2 engagement (bio-AT7519 competition) [27]: unaffected | CDK7 engagement (bio-AT7519 competition) [28]: unaffected | CDK9 engagement in lysate [29]: strongly engaged | CDK10 engagement in lysate [30]: strongly engaged | phosphorylation of RNA Pol II CTD Serine 2 [17]: inhibited in a concentration dependent manner | MCL-1 protein level [18]: MCL-1 loss was observed
